Reference: PMC4010123 (Neuron, 2014)
“Also recorded” adds a separate entry of the source.

Key:
[1] = test system: Ser1116 of NR2B phosphorylated by Cdk5; assay: P-S1116 NR2B in acute hippocampal slices; type: cell-based, mouse
[2] = test system: Cdk5 (substrate recombinant NR2B, Ser1116); assay: In vitro phosphorylation of Ser1116 NR2B by Cdk5; type: biochemical; settings: immunoblot
[3] = test system: Cdk5-NR2B protein-protein interaction; assay: Co-immunoprecipitation of Cdk5 and NR2B from hippocampal slices; type: cell-based, mouse; settings: 4 pooled slices per sample
Method in brief: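 Acute mouse hippocampal slices were treated in Mg2+-free Krebs buffer with test peptide, scrambled peptide or Cdk5 inhibitor. Four slices were pooled per sample for NR2B–Cdk5 co-immunoprecipitation and immunoblotting, with Cdk5 input shown.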

Sprague-Dawley rats = assay: Fear conditioning in rats, chronic infusion into dorsal hippocampus; type: in vivo, rat; settings: for conditioned fear response at 96 h: extinction trial, both groups (siP and scrambled) (Figure S4E)
Method in brief: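 Two-month-old Sprague-Dawley rats received continuous bilateral dorsal hippocampal infusion by mini-osmotic pump, starting 24 h before training. Training: 2 min exploration, then a 30 s tone (90 dB, 10 kHz) co-terminating with a foot shock (2 s, 0.7 mA); 2 min more in the box. Context tests: 5 min at 24, 48, 72 and 96 h. Tone recall at 27 h in a novel vanilla context (3 min, then 3 min tone). Freezing was time-sampled every 5 s, blind. After extinction and pump expiry, rats were retrained (0.7 mA) and context-tested 24 h later.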

rats = assay: Nociception, pain threshold and motor reflexes; type: in vivo, rat; settings: chronic infusion (Figure S4B and C)
Method in brief: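 Rats received continuous bilateral infusion of the test peptide or a scrambled control into dorsal hippocampus by mini-osmotic pump, starting 24 h before fear conditioning. Nociception was scored as the foot-shock threshold that elicits flinching, jumping and vocalizing in the conditioning box; a tail flick test was also used. Scoring was blind. Data are mean ± SEM.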

[4] = test system: hippocampal CA3-CA1 pathway (fEPSP); assay: Extracellular field recordings, CA3-CA1 fEPSP slope in hippocampal slices; type: cell-based, mouse; settings: for fEPSP slope, effect of NR2B siP in presence of Ro 25–6981: Ro 25–6981 3 μM, added 10 min before Pen siP (2 μM, 30 min)
Method in brief: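 Hippocampal slices were used; wild-type slices came from 3-month-old C57BL/6 mice. CA1 fEPSPs were evoked by bipolar Schaffer collateral stimulation (0.1 ms pulses at 0.033 Hz) at the intensity giving 50% of maximal slope. After a stable baseline, Pen-tagged test or control peptide was perfused for 30 min. Where used, Ro 25–6981 (3 μM) perfusion began 10 min before peptide. Read-out: percent change from baseline fEPSP slope.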

NR2B [5] = settings: infusion into dorsal hippocampus; ref Zhang et al., 2008; cited from earlier work
total NR2B = assay: Total NR2B levels in hippocampal slices; type: cell-based, mouse; settings: acute hippocampal slices, NMDA 50 or 100 μM, 15 min
Method in brief: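 Acute mouse hippocampal slices were exposed to NMDA (50 or 100 μM, 15 min) in Mg2+-free Krebs buffer. Lysates were prepared with protease and phosphatase inhibitors and immunoblotted for total NR2B.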

[6] = test system: Thr75 DARPP-32 (Cdk5 substrate); assay: phospho-Thr75 DARPP-32 in acute brain slices; type: cell-based, mouse; settings: acute striatal slices, NR2B siP (Figure S3C and D)
Method in brief: (§1)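 Acute mouse striatal slices were treated in Mg2+-free Krebs buffer with polyarginine (R7)-tagged test peptide (0–100 μM, 0–180 min). Lysates were prepared with protease and phosphatase inhibitors and immunoblotted. For NR2B, P-S1116 was expressed as the P-S1116/total NR2B ratio; for DARPP-32, phospho-Thr75 was probed with total DARPP-32.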

GFP-NR2B = assay: Cell surface GFP-NR2B in dendrites of cultured hippocampal neurons; type: cell-based, rat; settings: NR2B siP 2 μM, 30 min, vs control peptide (S1116A); n = 49–64 cells
NR2B [7] = assay: Cell surface biotinylation of NR2B in hippocampal slices; type: cell-based, mouse; settings: n = 4
NR2B-Cdk5 interaction = assay: Pull-down of Cdk5 by recombinant GST-tagged NR2B in vitro; type: binding; settings: n = 3
[8] = test system: Cdk5 (substrate inhibitor-1); assay: In vitro phosphorylation of inhibitor-1 by Cdk5; type: biochemical; settings: Figure S3A
[9] = test system: Ser1116 of NR2B phosphorylated by Cdk5; assay: P-S1116 NR2B in acute striatal slices; type: cell-based; settings: acute mouse striatal slices, NR2B siP (Figure S3C and D)
Method in brief: as §1

NR2B or Cdk5 = assay: NR2B and Cdk5 expression levels in hippocampal slices; type: cell-based, mouse; settings: NR2B siP
Method in brief: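 Mouse hippocampal slices treated in Mg2+-free Krebs buffer with the test peptide (0–100 μM, 0–180 min) or a scrambled control peptide. NR2B–Cdk5 association was assessed by co-immunoprecipitation using 4 pooled slices per sample. NR2B and Cdk5 levels were immunoblotted, with loading shown.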

NMDAR/AMPAR EPSC = assay: NMDA/AMPA EPSC ratio in cortical slices; type: cell-based; settings: cortical slices (pyramidal neurons), NR2B siP vs scrambled control; n = 12–16
[10] = test system: NR2B component of NMDAR EPSC; assay: Ifenprodil-sensitive NR2B component of NMDAR EPSC in slices; type: cell-based; settings: slices incubated with NR2B siP vs scramble control; n = 6–7
Ser1116 of NR2B [11] = assay: P-S1116 in siP-infused hippocampal area CA1; type: in vivo; settings: rat CA1, NR2B siP vs scramble control; n = 4
Method in brief: (§2)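 Sprague-Dawley rats received continuous bilateral dorsal hippocampal infusion of test or scrambled peptide by osmotic pump. Epifluorescent CA1 tissue punches were immunoblotted, with protease and phosphatase inhibitors present. P-S1116 was expressed as the P-S1116/total NR2B ratio. Cell surface NR2B was measured from 4 pooled punches per condition.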

NR2B [12] = assay: NR2B cell surface expression in siP-infused hippocampal area CA1; type: in vivo; settings: rat CA1, NR2B siP vs scramble control; 4 pooled tissue punches
Method in brief: as §2

mice = assay: Fear conditioning in mice, acute infusion into dorsal hippocampus; type: in vivo, mouse
Ser1116 of NR2B [13] = assay: P-S1116 NR2B in CA1 after siP infusion and fear conditioning; type: in vivo; settings: NR2B siP infusion (Figure S5A)
Method in brief: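 Test peptide or control peptide was infused into dorsal hippocampus before fear conditioning. Animals were killed 1 h after training, and CA1 lysates were prepared with protease and phosphatase inhibitors. P-S1116 and total NR2B were measured by quantitative immunoblot and reported as the P-S1116/total NR2B ratio. Data are mean ± SEM.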

[14] = test system: NMDAR / NR2B component of NMDAR-EPSC; assay: Whole-cell voltage-clamp NMDAR-EPSC, CA1 pyramidal neurons in hippocampal slices; type: cell-based, mouse
Method in brief: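 Acute mouse hippocampal slices were pretreated with vehicle or Cdk5 inhibitor. Whole-cell voltage-clamp recordings of synaptically evoked NMDAR-EPSCs were made from CA1 pyramidal neurons, first without and then with the NR2B blocker ifenprodil. The ifenprodil-sensitive part was taken as the NR2B component; decay kinetics were also measured.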

[15] = slices from Cdk5 cKO mice, NR2B siP 2 μM, 30 min, n = 3

## C=C1[C@@H](O)[C@@H]2O[C@]3(CC[C@H](/C=C/[C@@H](C)[C@@H]4CC(C)=C[C@@]5(O[C@H](C[C@@](C)(O)C(=O)O)CC[C@H]5O)O4)O3)CC[C@H]2O[C@@H]1[C@@H](O)C[C@H](C)[C@H]1O[C@@]2(CCCCO2)CC[C@H]1C [okadaic acid]
[1]; hippocampal slices, PP2A/PP1 inhibitor okadaic acid + NMDA (Figure S2C)
  ability of NMDA to reduce P-S1116 in presence of okadaic acid: attenuated

## RRRSYFHKEDRPPRDK [scrambled, reference compound]
[2]
  in vitro phosphorylation of Ser1116 NR2B by Cdk5: did not attenuate Ser1116 phosphorylation in vitro
[2]; listed as scramble
  in vitro phosphorylation of Ser1116 NR2B by Cdk5: no effect
[3]
  Cdk5-NR2B co-immunoprecipitation / interaction: did not affect Cdk5-NR2B interactions
Sprague-Dawley rats; rats
  conditioned fear response at 96 h: extinguished by 96 h for both groups
rats
  nociception, pain threshold, or motor reflexes: neither NR2B siP, nor scrambled control affected nociception, pain threshold, or motor reflexes

## C[C@@H](CN1CCC(Cc2ccccc2)CC1)[C@@H](O)c1ccc(O)cc1 [Ro25–6981]
[4]; n = 3
  fEPSP slope, effect of NR2B siP in presence of Ro 25–6981: blocked
NR2B [5]
  contextual fear learning: impair contextual fear learning
  locomotor or anxiety-related behavior: but not locomotor or anxiety-related behavior

## CN[C@H](CC(=O)O)C(=O)O [NMDA, N-methyl-D-aspartate]
[1]; acute hippocampal slices, NMDA 50 or 100 μM, 15 min, n = 4
  P-S1116 normalized to total NR2B: dose-dependently attenuated P-S1116
Total NR2B
  total NR2B levels: reduced total NR2B levels

## RRPPRSPDHKRYFRDKE [NR2B siP]
[6]
  phosphorylation state of Thr75 DARPP-32: no effect
GFP-NR2B
  cell surface GFP-NR2B levels, increase, siP: 1.5 fold
NR2B [7]; NR2B siP 1 h, 100 μM
  NR2B cell surface levels, increase, siP: 3.3 fold
NR2B [7]; NR2B siP or Scramble 1 h, 100 μM, or CP681301 1 h, 50 μM
  NR2B cell surface levels: increased
NR2B-Cdk5 interaction
  block of pull-down of Cdk5 by GST-tagged NR2B: most potently blocked the pull-down of Cdk5; also recorded: dose-dependently disrupts NR2B-Cdk5 binding in vitro
[2]
  in vitro phosphorylation of Ser1116 NR2B by Cdk5: dose-dependently inhibits
[8]
  in vitro phosphorylation of inhibitor-1: did not inhibit
[9]
  P-S1116 in striatal slices: time-dependently reduced P-S1116
[3]
  Cdk5-NR2B co-immunoprecipitation / interaction: disrupts NR2B-Cdk5 interaction; also recorded: effectively blocked subsequent co-immunoprecipitation of Cdk5 and NR2B
NR2B or Cdk5
  levels of NR2B or Cdk5 expression: did not alter levels of NR2B or Cdk5 expression
NMDAR/AMPAR EPSC
  NMDA/AMPA EPSC ratio, increase: 1.8 fold
[10]
  ifenprodil-sensitive NR2B component of NMDAR EPSC, increase: 1.5 fold
[4]; n = 3
  fEPSP slope, effect of NR2B siP in presence of Ro 25–6981: did not show a significant effect
[4]; hippocampal slices, after washout of NR2B siP (Pen siP), vs control peptide
  fEPSP slope, steady state after washout, relative to control treated slices: 1.6 fold
[4]; [15]
  fEPSP slope in Cdk5 cKO, effect: almost absent in Cdk5 cKO mice
  fEPSP slope in Cdk5 cKO, increase: 1.2 fold
Ser1116 of NR2B [11]
  P-S1116 in infused region: reduces P-S1116
NR2B [12]
  NR2B cell surface expression: increases NR2B cell surface expression
Sprague-Dawley rats; rats, 48 and 72 h after initial training (Figure S4D and E)
  contextual memory enhancement during extinction trials: contextual memory enhancement persisted
Sprague-Dawley rats; rats, chronic infusion, 27 h after conditioning
  tone-induced freezing: no effect
Sprague-Dawley rats; rats
  conditioned fear response at 96 h: extinguished by 96 h for both groups
Sprague-Dawley rats; rats, re-trained after extinction and expiration of pump (Figure S4F)
  contextual fear memory 24 h after re-training: increased
Sprague-Dawley rats; two-month-old rats, chronic infusion, n = 20
  contextual fear memory: improved contextual fear memory
rats
  nociception, pain threshold, or motor reflexes: neither NR2B siP, nor scrambled control affected nociception, pain threshold, or motor reflexes
mice; 3 month-old mice, acute infusion
  freezing levels in context test, acute compared with chronic infusion: comparable to the levels observed with chronic infusion
mice; 3 month-old mice, acute infusion 90 min prior to conditioning, n = 6–10
  freezing in the tone test: not freezing to tone; also recorded: did not reveal any significant changes
mice; 14 month-old mice, acute infusion 90 min prior to training, vs control peptide or non-infused cannulated controls (Figure S5B)
  contextual fear memory, increase, aged mice: 1.7 fold
Ser1116 of NR2B [13]
  P-S1116 NR2B in CA1 one hour post-training: decreased P-S1116 NR2B in CA1 one hour post-training

## CC(C(O)c1ccc(O)cc1)N1CCC(Cc2ccccc2)CC1 (stereo not shown) [ifenprodil]
[14]; controls (vehicle), n = 6–7
  reduction of NMDAR-EPSC by ifenprodil in control slices: 20%
[14]; slices treated with CP681301, n = 6–7
  reduction of NMDAR-EPSC by ifenprodil in CP681301-treated slices: 33%
NR2B [5]
  contextual fear learning: impair contextual fear learning
  locomotor or anxiety-related behavior: but not locomotor or anxiety-related behavior
